# The list is not random: actives were taken first. Their share in the collection is about 2.6%.
# FN deposition inh = inhibitors of fibronectin matrix deposition, primary screen, AH1F cells, Alexa488-fibronectin fluorescence, plate reader | AH1F fibroblasts, overnight | inhibition, % at 12.6 µM | hit rate 0.086% among 350,000;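 active means mean inhibition across replicates of 30% or more, regardless of how many single replicates reach that level; inconclusive means mean under 30% yet at least half of replicates reach 30%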;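 further: positive control wells lacked labelled fibronectin entirely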
#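 Material: AH1F fibroblast monolayer depositing Alexa488-labelled fibronectin into matrix / Amount: 10000 AH1F cells per well / Signal: fluorescence 485/525 nm / Medium: DMEM, 2% serum / Compound: single dose, pinned / Incubation: 1 h cell adhesion before compound, then overnight fibronectin incubation / Reagent: Alexa488-FN, 24 nM final / Read-out: inhibition of fibronectin deposition signal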
# S100A4 inh HTS = inhibitors of S100A4-myosin IIA peptide binding, primary screen, biochemical, fluorescence polarization, TAMRA-MyoIIA peptide. inhibition, % at 10.7 µM. hit rate 0.14% among 360,000;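 active means mean inhibition of at least 70% across replicates, with every replicate also reaching that level; inconclusive means mean inhibition reaches 70% but some replicates fall short; inactive means mean inhibition below 70%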
# Target sequence (P26447 whole entry, looked up): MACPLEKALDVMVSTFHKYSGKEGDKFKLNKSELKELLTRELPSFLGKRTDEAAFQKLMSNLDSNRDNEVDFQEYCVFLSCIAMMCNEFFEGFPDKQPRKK
#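 Material: S100A4 monomer (human). Medium: Calcium-containing HEPES buffer, pH 7.2. Probe or stimulus: labelled myosin peptide probe, 5 nM. Compound dosing: one concentration per compound. Timing: polarization read 5 min after assay mix addition, stable 5–60 min. Benchmarks: DMSO as neutral control, TFP as positive control.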
# miR-122 sensor = miR-122 Renilla sensor signal increase in Huh7, primary screen, miR-122 inhibitor project, cell-based, single point, plate reader. activation (reporter increase), % at 12.5 µM. Huh7 miR-122 Renilla luciferase sensor, 48 h; neutral wells = 0, positive control = 100. hit rate 0.3% among 340,000;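 active means mean replicate activation score at least 90 and every replicate individually at or above 90; inconclusive means only one of the two criteria met; inactive means neither criterion met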;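 further: higher luciferase means less miR-122 activity so hits act as miR-122 inhibitors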
# HIV Env fusion = inhibitors of HIV-1 Env-driven cell-cell fusion, primary screen, HeLa-JRFL effector, CEM21 target cells, luciferase; AID 651610, 2012; inhibition, % at 12.3 µM; hit rate 1.1% among 360,000;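 active means mean replicate inhibition score of at least 50 and every replicate individually at or above 50; inconclusive means only one of the two criteria met; inactive means mean below 50 and not all replicates reaching 50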;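 further: 0% = plate neutral controls and 100% = maraviroc near 300 nM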
# Vif imaging = HIV Vif self-association inhibitors, primary screen, imaging, HEK293T, single point. HEK293T cells, Vif self-association by quenched fluorescence, 24 h. AID 602346, 2012. hit rate 0.35% among 340,000. inhibition, % at 7.49 µM; in the data active means inhibition above about 50%, passing the limit was not always enough; inconclusive means no clear call, values can overlap the other calls; inactive means below about 31%
# Ecoli rRNA inh = reduced GFP signal of wild-type E. coli, primary screen, bacterial rRNA inhibitor project, GFP/RFP fluorescence, OD600, single point; AID 720706, 2013; hit rate 1.6% among 350,000; GFP signal change (wild-type ribosome), % (concentration not given with the values); E. coli WT GFP vs humanized-ribosome RFP mutants, 24 h; active compounds read low; DMSO median 0, no signal -100;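 active means significant combined selectivity score with lowered wild-type GFP, culture density cut under 30%, mutant RFP and density less affected; inactive means any of these conditions unmet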
# Active calls of the source: *; u = inconclusive; x = not tested or not shown; [ ] = remark or other dose.
SMILES,FN deposition inh,S100A4 inh HTS,miR-122 sensor,HIV Env fusion,Vif imaging,Ecoli rRNA inh
COc1ccc(N2C(=O)N3[C@H](c4ccc(Cl)cc4)[C@@H]4C(=O)N(C5CCCCC5)C(=O)[C@@H]4[C@]3(Cc3ccc(Cl)cc3)C2=O)cc1,-2,-1,-6,88*,-7,3
Cc1cc(N/N=C/c2ccc(O)cc2O)nc(-n2nc(C)cc2C)n1,17,x,-28,56*,-5,x
Cc1ccc(P(=O)(c2ccc(C)cc2)[C@@H](NC(c2ccccc2)c2ccccc2)c2ccccc2)cc1,-7,13,x,-27,x,20
C[C@H](CO)N1C[C@H](C)[C@H](CN(C)Cc2ccccc2)Oc2c(NC(=O)CCCCCC(=O)Nc3ccccc3N)cccc2C1=O,x,108*,x,x,x,3
O=C(CSc1cccc[n+]1[O-])C12CC3CC(CC(C3)C1)C2,11,2,x,-7,5,-27*
COc1cc(SC)ccc1C(=O)NCCc1c[nH]c2ccccc12,7,2,-6,-15,-6,-18
O=C(CCc1nc2ccccc2s1)Nc1ccccc1,1,x,x,15,1,x
Cc1onc(-c2ccccc2)c1C(=O)NC(=S)NNC(=O)c1cc(-c2ccc(F)cc2)n[nH]1,3,-3,-3,-11,2,-33*
C[C@@H]1CN([C@@H](C)CO)C(=O)Cc2cc(NC(=O)CCN3CCOCC3)ccc2O[C@H]1CN(C)CC1CC1,-4,3,3[16.7 µM],3[16.7 µM],x,2
Cc1ccc(NC(=O)CSc2nc(-c3ccco3)cc(C(F)(F)F)n2)cc1C,2,x,45,56*,-4,x
CCN(CC)S(=O)(=O)c1cccc(NC(=O)Nc2cccc(C(F)(F)F)c2)c1,-6,x,-23,118*,-17,x
O=C(Nc1cccc(Cl)c1N1CCCC1)c1ccc([N+](=O)[O-])o1,0,1,-2,7,0,1
CSc1nnc(C)c(=O)n1COC(=O)c1ccc([N+](=O)[O-])cc1,31*,-4,0,13,-12,1
CCOc1ccccc1C1C2=C(COC2=O)Nc2cc3c(cc21)OCO3 (stereo not given),5,-2,x,-129,81*,-24*
C[C@H]1CN([C@@H](C)CO)S(=O)(=O)c2ccc(C#CC3(O)CCCC3)cc2O[C@H]1CN(C)C(=O)Cc1cccnc1,-10,-1,1[16.7 µM],-10[16.7 µM],x,3
CCn1cc(SCC(=O)NCc2ccc3c(c2)OCO3)c2ccccc21,10,-2,x,67*,-5,-9
O=C(Nc1ccccc1F)N1C[C@@H]2[C@H](c3ccccc31)[C@H](CO)N2C(=O)C1CC1,30*,-5,-30[16.7 µM],x,x,7
Cn1c(CSc2nc3ccc(Br)cc3[nH]2)nc2ccccc21,x,-1,7,x,-3,-22*
COc1ccc(C2CC3(O)NC(=O)C(C#N)(C3C)C2(C#N)C#N)cc1 (stereo not given),-5,-1,0,4,66*,20
C[C@@H]1CN([C@H](C)CO)C(=O)c2cccc(NS(=O)(=O)c3cn(C)cn3)c2O[C@@H]1CN(C)C(=O)Nc1ccc2c(c1)OCO2,x,-2,1[16.7 µM],x,x,5
CC(C)NC(=O)Nc1ccc2c(c1)C(=O)N([C@@H](C)CO)C[C@@H](C)[C@@H](CN(C)C(=O)Nc1ccc(F)cc1)OCCCC[C@@H](C)O2,13,-8,-2[16.7 µM],80*[16.7 µM],x,-3
CN1c2ccc(-c3cccc(F)c3)cc2[C@@H]2[C@@H](CCN2C(=O)Cc2ccccc2)[C@H]1CO,-13,20,-6[16.7 µM],x,x,-53
CO[C@H]1CN(C)C(=O)c2ccc(NC(=O)c3cccc(F)c3)cc2OC[C@@H](C)N(C)C[C@@H]1C,8,-7,-12[16.7 µM],x,x,-1
Cc1cccc(NC(=S)NNC(=O)c2cccc([N+](=O)[O-])c2)c1,-10,-2,-9,-16,-4,-11
Cc1ccc(S(=O)(=O)N(C)C[C@H]2Oc3c(NC(=O)Nc4ccc(C(F)(F)F)cc4)cccc3C(=O)N([C@@H](C)CO)C[C@H]2C)cc1,x,-16,-8[16.7 µM],25[16.7 µM],x,1
SMILES,FN deposition inh,S100A4 inh HTS,miR-122 sensor,HIV Env fusion,Vif imaging,Ecoli rRNA inh
Cc1ccc(C(=O)N/C(=C\c2cn(S(=O)(=O)N(C)C)c3ccccc23)C(=O)NCCCn2ccnc2)cc1,-25,-1,35,0,-1,-6
COc1ccccc1/C=C1\SC(=S)N(CCC(=O)N2CCN(C)CC2)C1=O,-1,-2,4,-2,8,-19*
CO[C@H](CN(C)C(=O)C1CC1)[C@H](C)CN(C(=O)Nc1ccc(C(F)(F)F)cc1)[C@@H](C)CO,-4,0,x,56*[16.7 µM],x,-63
CC(C)(C)NC(=S)N/N=C/c1cc(Br)c(O)c(Br)c1,-5,5,x,-13,12,-40*
C[C@H](CO)N1C[C@H](C)[C@@H](CN(C)Cc2ccc(C(=O)O)cc2)Oc2ccc(NC(=O)c3ccncc3)cc2C1=O,x,3,-6[16.7 µM],x,x,3
COc1ccccc1NC(=S)NCC1CCCCC1,-3,-1,182*,4,7,-2
C[C@H]1CCCCO[C@H](CN(C)S(=O)(=O)c2ccc(Cl)cc2)[C@@H](C)CN([C@@H](C)CO)C(=O)c2cc(NS(=O)(=O)c3ccccc3)ccc2O1,-6,-35,x,x,x,-2
COc1ccc(CCNC(=O)c2ccc(Cl)c(S(=O)(=O)N3CCCC3)c2)cc1,7,-8,-4,3,-9,-29*
C[C@H]1CN(C)C(=O)c2cccnc2O[C@@H]1CN(C)S(C)(=O)=O,2,x,x,x,x,-1
COC(=O)C[C@@H]1CC[C@@H]2[C@@H](COc3ccc(NS(=O)(=O)c4ccc(C)cc4)cc3C(=O)N2C)O1,-19,2,-1[16.7 µM],16[16.7 µM],x,2
CSc1cccc(NC(=S)N2CCC(c3ccccc3)C2)c1 (stereo not given),4,-6,x,-25,-4,-25*
COc1ccc(-c2nc3ccc(C)cn3c2Cc2cccc(F)c2)cc1OC,3,-5,3,6,x,-61
COc1cccc(-c2ccc3c(c2)[C@@H]2[C@@H](CCN2C(=O)C2CCCC2)[C@@H](CO)N3)c1,12,18,x,28[16.7 µM],x,-5
COc1ccc2c3c(n(C)c2c1)[C@H](CO)N(C(=O)NC1CCCCC1)CC31CN(C)C1,x,x,x,x,x,3
CCN1[C@@H]2c3ccc(C4=CCCCC4)c(=O)n3C[C@H]1[C@H](CO)[C@H]2C(=O)N1CCCCC1,x,-5,6[16.7 µM],x,x,0
Fc1ccc(Cn2cc(C(=S)N3CCOCC3)c3ccccc32)cc1,17,-1,59,26,-3,-26*

# Bioassay records from PubChem.
